Screening data: PubChem, several laboratories
FLuc act counter: firefly luciferase counter-screen for stimulation assays. ATPlite luciferase biochemical, luminescence, 10 min; 0 = ATP-free wells, 1 = DMSO control. activation factor at 10 µM. 200,000 tested, under 10 active;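 active means luciferase activation factor, scaled between plate controls, of at least 2 with compound at 10 µM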
Target sequence (P08659 whole entry, looked up): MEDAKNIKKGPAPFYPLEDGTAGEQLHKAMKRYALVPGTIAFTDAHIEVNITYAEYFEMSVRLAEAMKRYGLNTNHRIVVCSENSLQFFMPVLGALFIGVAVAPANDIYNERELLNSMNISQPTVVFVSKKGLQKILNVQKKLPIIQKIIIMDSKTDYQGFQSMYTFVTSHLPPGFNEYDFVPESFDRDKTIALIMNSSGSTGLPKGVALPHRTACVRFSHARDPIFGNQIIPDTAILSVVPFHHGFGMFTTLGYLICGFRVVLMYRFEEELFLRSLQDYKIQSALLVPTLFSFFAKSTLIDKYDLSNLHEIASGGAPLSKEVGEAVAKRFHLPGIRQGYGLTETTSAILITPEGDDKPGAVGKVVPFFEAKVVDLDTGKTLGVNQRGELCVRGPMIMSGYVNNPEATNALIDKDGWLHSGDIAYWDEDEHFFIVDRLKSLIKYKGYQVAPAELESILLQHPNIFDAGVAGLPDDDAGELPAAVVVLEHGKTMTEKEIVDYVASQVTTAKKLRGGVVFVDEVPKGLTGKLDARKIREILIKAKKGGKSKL
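Material: Luciferase/luciferin reagent mix | Doses: Test compounds dosed from 2 mM stocks in 100% DMSO | Timing: 10 min incubation after luciferase reagent addition, room temperature | Measured by: Luminescence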
FLuc inhib CS: Photinus pyralis luciferase inhibition counter-screen. inhibition, % at 10 µM. hit rate 1.5% among 200,000. ATPLite firefly luciferase biochemical luminescence, 10 min. AID 1006;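 active means inhibition above about 50% when tested at 10 µM, limit read from the data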
Rad51 HR inh: blocks human Rad51 in homologous recombination. hit rate 0.085% among 200,000. inhibition, % at 10 µM. AID 1385. Q06609. hRad51 DNA strand exchange, fluorescence dequenching;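 active means inhibition above 40% at the single screening dose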
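Material: human Rad51–ssDNA filaments; Probe or stimulus: labelled 47-mer dsDNA for strand exchange; Doses: single 10 µM dose; Incubation: 37 °C 15-min filament assembly, 30-min compound preincubation, 15-min exchange; Technique: FRET fluorescence dequenching, excitation 485 nm, emission 520 nm; Measure: Fluorescence-based percent inhibition, control- and blank-normalised; Benchmarks: plate control and blank wells.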
STAT1 act: activators of IFN-gamma induced STAT1 signaling | NIH 3T3 STAT1-luciferase reporter, luminescence; 100% = IFN-gamma alone, no compound | activation (% of control), % at 5.5 µM | hit rate 2.6% among 200,000 | AID 932;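 active means activation above the screen-wide mean activation plus 3 SD, cut at about 130% in these data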
APP 5'UTR act: APP 5'UTR luciferase reporter activation; hit rate 1% among 190,000; SH-SY5Y APP 5'UTR luciferase reporter, luminescence; zero percent = DMSO vehicle wells; AID 1276; activation, % at 2 µM;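 active means activation above a set limit, based on mean plus 3 SD of controls, cut at about 140% in these data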
NF-kB expr up: compounds increasing NF-kB expression in human neuronal cells. AID 1239. NF-kB reporter expression; active compounds read high. fold change at 12.5 µM. hit rate 1.6% among 190,000; in the data active means fold change above about 3.3
Hits are given with their value; n = inactive; x = not tested or not shown. A selection: hits, their analogues and other compounds. The true share with any hit is near 3.9%.

SMILES	FLuc act counter	FLuc inhib CS	Rad51 HR inh	STAT1 act	APP 5'UTR act	NF-kB expr up
COCCn1c(C)cc(C(=O)COC(=O)c2ccc3c(c2)NC(=O)CS3)c1C	n	n	n	n	n	n
COc1ccc(C(=O)NCCSCc2ccccc2C)cc1	n	n	n	n	n	n
N#C/C(=C/c1ccc(CNS(=O)(=O)c2ccccc2)o1)C(=O)NCc1ccccc1	n	n	n	n	n	n
c1cncc(Nc2nc(-c3cccs3)cs2)c1	n	n	n	132	n	n
O=C1c2ccccc2C(=O)N1/N=C/c1ccc(O)c(O)c1	n	74	n	n	n	n
Cc1nnc(NC(=O)C2COc3ccccc3O2)s1 (stereo not drawn)	n	n	n	129	n	n
CC(=NC1CCCCC1)C1=C(O)c2ccccc2C1=O	n	58	n	148	n	x
O=C1NC2(CCCC2)Oc2ccccc21	n	n	n	n	n	3.47
O=C(Cc1c(F)cccc1Cl)Nc1nc2ccccc2s1	n	n	n	135	n	n
CCOc1ccc(C(=O)Nc2cccc(C(=O)O)c2C)cc1Cl	n	n	n	n	n	3.45
CC1(C(=O)OCC(=O)Nc2ccc3ccccc3c2)CC1(Cl)Cl (stereo not drawn)	n	n	n	n	n	n
Cc1cc(NCCCn2ccnc2)n2ncc(-c3ccccc3)c2n1	n	87	n	n	n	n
CCN1C(=O)/C(=C/C=C2\C=CN(CC)c3ccccc32)SC1=S	n	n	n	n	n	n
COc1ccc(N2CCN(C(=O)CSc3nc4[nH]ncc4c(=O)n3-c3ccc(Br)cc3)CC2)cc1	n	n	n	n	n	3.3
Cc1ccc(NC(=S)NNC(=O)CSc2nc3ccccc3c(=O)n2-c2ccc(C)cc2)cc1	n	n	x	n	n	n
CCNC(=O)c1ccc(CSc2ccc(Cl)cc2)cc1	n	n	x	n	n	n
COc1ccc(C(=O)C2CCCN(C(=O)c3ccc4cc[nH]c4c3)C2)c(C)c1 (stereo not drawn)	n	n	n	n	n	n
CN1CCC(=NOc2ccc([N+](=O)[O-])cc2)CC1	n	n	n	n	n	n
CCOc1cc(C2NN=C(c3ccc(C)cc3)S2)ccc1O (stereo not drawn)	n	n	n	136.0	n	4.8
CCCCCCN1C=CC(=C/C=C(\C#N)C(=O)OCC)C=C1	n	n	n	n	n	n
CS(=O)(=O)c1cnc2c(S(=O)(=O)c3ccccc3)cnn2c1N	n	n	n	n	n	n
Cc1ccccc1OCc1nc(-c2ccccc2)no1	n	n	n	137	n	n
COc1cc(/C=N/N=C2/NC(=O)C(CC(=O)O)S2)ccc1OCc1ccc(Cl)cc1 (stereo not drawn)	n	n	n	130	n	n
CCC(=O)Nc1cnc(NC(=O)c2cccc(F)c2)cc1C	n	n	n	142	n	n
CCC(=O)Nc1cccc(-c2cnc3ccccc3n2)c1	n	n	n	129.2	n	n
SMILES	FLuc act counter	FLuc inhib CS	Rad51 HR inh	STAT1 act	APP 5'UTR act	NF-kB expr up
Cc1nc(N)sc1-c1csc(N(C)c2ccc(O)cc2)n1	n	n	n	n	n	n
FC(F)(F)c1cc(-c2ccccc2)nc(N2CCCCCC2)n1	n	n	n	n	n	n
Cc1cc(C(=O)Nc2ccc3c(c2)OCCO3)co1	n	75.2	n	n	138.1	4.7
COC(=O)c1ccc(OC(=O)c2ccccn2)cc1	n	n	n	n	n	n
Cc1nc(Nc2ccccc2)sc1C(=O)c1ccccc1	x	x	n	x	x	x
O=C(N/N=C/c1cccs1)c1ccc2c(c1)OCO2	n	87.7	n	128.8	n	n
N/C(=N\OC(=O)Cc1ccc(Cl)cc1)c1ccccn1	n	n	n	n	n	n
O=C(O)c1ccc(N/N=C/c2ccc3c(c2)OCO3)cc1	n	60.7	n	n	n	n
Cc1nn(CCOc2ccccc2)c(=O)n1-c1c(F)cccc1F	n	n	n	140.1	n	n
O=C1C=C(Nc2ccccc2)c2ccccc2C1=O	n	n	n	n	n	n
Cc1cc(C)nc(SCCC(=O)Nc2ccccc2Cl)n1	n	n	n	n	n	n
CCc1cc2c(=O)c(-c3nc(C)cs3)coc2cc1O	x	x	n	x	x	x
Cc1ccc2c(CN3CCC(C)CC3)cc(=O)oc2c1	n	n	n	138.2	n	4.08
Cc1cc(/C=N/NC(N)=S)c(C)n1-c1cccc(Cl)c1	n	n	n	n	n	n
CCC(CC)C(=O)NCCc1cc2ccc(C)cc2[nH]c1=O	n	n	n	n	n	n
O=C(/C=C/c1cccs1)c1ccc(N2CCOCC2)cc1	n	96.3	n	n	235.8	n
Cc1cc(C)c[n+](-c2nc3ccccc3nc2C(=C=[N-])C#N)c1	n	n	n	n	n	4.4
O=C(NCC1COc2ccccc2O1)c1ccc(NC(=O)c2ccco2)cc1 (stereo not drawn)	n	n	n	n	n	n
C(=N\NC1=Nc2cccc3cccc1c23)/c1ccccc1	n	67.1	n	179.8	n	n
COc1ccccc1-c1noc(-c2cccnc2)n1	n	n	n	n	n	n
COc1cc(SC)ccc1C(=O)Nc1ccc(Cl)cn1	n	94	n	n	148	n
O=C(Nc1ccccc1)Nc1ccno1	x	x	n	x	x	x
COc1ccc(CNC(=O)CSc2n[nH]c(C)c2[N+](=O)[O-])cc1	n	n	n	n	n	n
COc1cccc(/C=C/C(=O)c2cccc([N+](=O)[O-])c2)c1OC	n	n	80	n	n	n
Cc1ccc(C(OCC(C)(C)C[N+](C)(C)C)c2ccccc2)cc1 (stereo not drawn)	n	n	n	n	n	n
SMILES	FLuc act counter	FLuc inhib CS	Rad51 HR inh	STAT1 act	APP 5'UTR act	NF-kB expr up
CCC1CCCCN1C(=O)CCc1nnc(Cc2cc(OC)ccc2OC)o1 (stereo not drawn)	x	x	n	x	x	x
COCCNC(=O)COc1ccc(Br)cc1Cl	n	n	n	n	n	n
CCN(CC)C(=O)COc1ccc(-c2nnc(N3CCCCC3)c3ccccc23)cc1	n	n	n	n	n	n
O=C(Nc1ccccc1N1CCOCC1)c1ccc2c(c1)OCO2	n	n	n	n	n	n
O=C(NCCc1ccccc1)c1ccccc1F	n	n	n	n	n	3.3
CC1CCN(C2(O)C(=O)Nc3ccc(Br)cc32)CC1 (stereo not drawn)	n	n	n	n	n	n
Cc1ccc2oc(-c3ccco3)nc2c1	n	n	n	138	n	n
CC1CN/C(=C\C(=O)c2ccc(Cl)cc2)C(=O)N1 (stereo not drawn)	n	51	n	n	175	4.7
O=C(Nc1ccncc1)C1CCC(CNS(=O)(=O)c2cccc3nsnc23)CC1 (stereo not drawn)	x	x	n	x	x	x
COc1ccc(OC)c(Cc2nnc(CCC(=O)N3CCCCC3)o2)c1	n	n	n	132	n	n
CCCCSc1nc2c(cnn2-c2ccccc2)c(=O)n1N	n	n	n	141	168	4.7
C/C(=N\Nc1ccccn1)c1cccs1	n	n	n	137	n	n
CC(C)c1ccccc1NC(=S)N1CCN(Cc2ccc3c(c2)OCO3)CC1	n	n	48	n	n	n
Clc1ccc(/C=N/Nc2nn[nH]n2)cc1	n	n	n	n	n	n
COCCn1c(C)cc(C(=O)COC(=O)c2ccc3ncsc3c2)c1C	n	n	n	132	n	n
CCc1nc2ccccc2n1Cc1ccc(OC)c(OC)c1	n	n	n	n	n	n
